Laboratory results from ChEMBL document CHEMBL4689842, “EUbOPEN Chemogenomics Library wave 1” (2021).
Where “and” joins values, the source holds several entries; their conditions need not be identical. Identical values can stand only once.

Test system: Fibroblast
Assay: Multiplex assay against human fibroblast
Assay type: toxicity, cell-based
In short: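 At seeding, live cells were stained with Hoechst33342, BioTracker Green Microtubule Cytoskeleton Dye, MitoTracker Red and Annexin V Alexa Fluor 680. After compound addition they were imaged on a CQ1 microscope at 37°C and 5% CO2, and CellPathfinder machine-learning gating sorted them into Hoechst high-intensity objects or normal cells, with normal cells further split into healthy, pyknosed or fragmented nuclei and pyknosed cells into mitotic or apoptotic. Tubulin, mitochondrial-mass and membrane-permeability phenotypes are given as per cents of cells with healthy nuclei.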

[1] = 12 h, 1 µM, compound concentration 1 uM, replicate 1
[2] = 12 h, 1 µM, compound concentration 1 uM, replicate 2
[3] = 12 h, 10 µM, compound concentration 10 uM, replicate 1
[4] = 12 h, 10 µM, compound concentration 10 uM, replicate 2
[5] = 24 h, 1 µM, compound concentration 1 uM, replicate 1
[6] = 24 h, 1 µM, compound concentration 1 uM, replicate 2
[7] = 24 h, 10 µM, compound concentration 10 uM, replicate 1
[8] = 24 h, 10 µM, compound concentration 10 uM, replicate 2

Compound: CC(=O)O[C@H]1C(=O)[C@@]2(C)[C@H]([C@H](OC(=O)c3ccccc3)[C@]3(O)C[C@H](OC(=O)[C@H](O)[C@@H](NC(=O)c4ccccc4)c4ccccc4)C(C)=C1C3(C)C)[C@]1(OC(C)=O)CO[C@@H]1C[C@@H]2O [PACLITAXEL]
- Population Apoptotic (%) [1]: 55% and 76%
- Population Fragmented Nuclei (%) [1]: 25% and 15%
- Population Healthy Nuclei (%) [1]: 66% and 75%
- Population Hoechst High Intensity Objects (%) [1]: 11% and 8%
- Population Membrane Permeable-Phenotype (%) [1]: 5%
- Population Mitochondria Different-Phenotype (%) [1]: 3% and 2%
- Population Mitotic Cells (%) [1]: 45% and 23%
- Population Normal (%) [1]: 88% and 91%
- Population Pyknosed Nuclei (%) [1]: 8% and 9%
- Population Tubulin-Different-Phenotype (%) [1]: 0%
- Total Cell Count [1]: 281 and 246
- Population Fragmented Nuclei (%) [2]: 46% and 34%
- Population Healthy Nuclei (%) [2]: 35% and 59%
- Population Hoechst High Intensity Objects (%) [2]: 32% and 39%
- Population Mitochondria Different-Phenotype (%) [2]: 10% and 15%
- Population Mitotic Cells (%) [2]: 40% and 100%
- Population Normal (%) [2]: 67% and 60%
- Population Pyknosed Nuclei (%) [2]: 18% and 6%
- Population Tubulin-Different-Phenotype (%) [2]: 10% and 26%
- Total Cell Count [2]: 80 and 73
- Population Apoptotic (%) [3]: 81% [middle of 4 runs]
- Population Fragmented Nuclei (%) [3]: 23% and 24%
- Population Healthy Nuclei (%) [3]: 61% [middle of 4 runs]
- Population Hoechst High Intensity Objects (%) [3]: 12% [middle of 4 runs]
- Population Membrane Permeable-Phenotype (%) [3]: 5% and 3%
- Population Mitochondria Different-Phenotype (%) [3]: 5% and 4% and 2%
- Population Mitotic Cells (%) [3]: 26% [middle of 4 runs]
- Population Normal (%) [3]: 88% and 90% and 79% and 87%
- Population Pyknosed Nuclei (%) [3]: 14% and 21% and 11%
- Total Cell Count [3]: 304 [middle of 4 runs]
- Population Fragmented Nuclei (%) [4]: 58% [middle of 4 runs]
- Population Healthy Nuclei (%) [4]: 42% [middle of 4 runs]
- Population Hoechst High Intensity Objects (%) [4]: 37% [middle of 4 runs]
- Population Normal (%) [4]: 68% and 62% and 51% and 72%
- Population Pyknosed Nuclei (%) [4]: 7% and 6% and 8%
- Population Tubulin-Different-Phenotype (%) [4]: 9% [middle of 4 runs]
- Total Cell Count [4]: 93 and 80 and 115
- Population Apoptotic (%) [5]: 48% and 38%
- Population Fragmented Nuclei (%) [5]: 18% and 13%
- Population Healthy Nuclei (%) [5]: 70% and 74%
- Population Hoechst High Intensity Objects (%) [5]: 14% and 13%
- Population Membrane Permeable-Phenotype (%) [5]: 5% and 4%
- Population Mitotic Cells (%) [5]: 52% and 61%
- Population Normal (%) [5]: 85% and 86%
- Population Pyknosed Nuclei (%) [5]: 11%
- Total Cell Count [5]: 264 and 252
- Population Fragmented Nuclei (%) [6]: 54% and 48%
- Population Healthy Nuclei (%) [6]: 28% and 48%
- Population Hoechst High Intensity Objects (%) [6]: 33% and 29%
- Population Membrane Permeable-Phenotype (%) [6]: 13% and 11%
- Population Mitochondria Different-Phenotype (%) [6]: 0% and 7%
- Population Mitotic Cells (%) [6]: 44% and 100%
- Population Normal (%) [6]: 66% and 70%
- Total Cell Count [6]: 80 and 77
- Population Apoptotic (%) [7]: 71% [middle of 4 runs]
- Population Fragmented Nuclei (%) [7]: 26% [middle of 4 runs]
- Population Healthy Nuclei (%) [7]: 64% [middle of 4 runs]
- Population Hoechst High Intensity Objects (%) [7]: 15% [middle of 4 runs]
- Population Mitochondria Different-Phenotype (%) [7]: 2% and 0%
- Population Normal (%) [7]: 85% and 87% and 84% and 75%
- Population Pyknosed Nuclei (%) [7]: 16% and 15%
- Total Cell Count [7]: 291 and 285 and 333
- Population Apoptotic (%) [8]: 44% [middle of 4 runs]
- Population Fragmented Nuclei (%) [8]: 62% [middle of 4 runs]
- Population Healthy Nuclei (%) [8]: 40% and 28% and 26%
- Population Hoechst High Intensity Objects (%) [8]: 35% [middle of 4 runs]
- Population Membrane Permeable-Phenotype (%) [8]: 17% [middle of 4 runs]
- Population Normal (%) [8]: 68% and 64% and 53% and 72%
- Population Pyknosed Nuclei (%) [8]: 11% [middle of 4 runs]
- Total Cell Count [8]: 93 [middle of 4 runs]
